Reference: ChEMBL document CHEMBL3352761, “Synthesis, antitumor activity, and mechanism of action of benzo[b]chromeno[6,5-g][1,8]naphthyridin-7-one analogs of acronycine” (J Med Chem, 2014)
The source made the active and inactive calls. The rule behind the calls is not given here.

Legend:
[1] = Cytotoxicity against human KB-3-1 cells after 96 hrs by MTT assay; assay type: functional, cell-based; details: KB 3-1, 96 h
[2] = test system: L1210; experiment: Cytotoxicity against mouse L1210 cells after 48 hrs by MTT assay; assay type: functional, cell-based; details: L1210, 48 h
[3] = test system: L1210; experiment: Induction of cell cycle arrest in mouse L1210 cells assessed as accumulation at S phase at 5 uM incubated for 21 hrs by propidium iodide staining based flow cytometry (reference value: 32%); assay type: functional
[4] = Induction of 117-bp DNA (unknown origin) alkylation assessed as incubation time required to obtain maximum of covalent drug/DNA complex incubated for 5 mins to 24 hrs by gel shift assay
[5] = test system: MC-38; experiment: Antitumor activity against mouse C38 cells xenografted in mouse assessed as inhibition of tumor growth at 4 mg/kg, iv administered on day 12 and 24; assay type: functional
[6] = Induction of 117-bp DNA (unknown origin) alkylation incubated for 5 mins to 24 hrs by gel shift assay
Outline: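 117-bp pBS plasmid fragment (EcoRI/PvuII cut), 32P-labelled at EcoRI end, gel-purified. Incubated with drug (rising concentrations up to 50 μM, or fixed 50 μM for kinetics) in 1 mM Na cacodylate pH 7.0, dark, room temperature. Covalent complex seen as shifted band on native 6% PAGE in TBE, phosphorimaging; T1/2 taken as time to half-maximal shift.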

[7] = Induction of 117-bp DNA (unknown origin) alkylation assessed as incubation time required to obtain half of maximum of covalent drug/DNA complex incubated for 5 mins to 24 hrs by gel shift assay
Outline: (§1)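 117-bp pBS EcoRI/PvuII fragment, 32P-end-labelled at EcoRI site, gel-purified; incubated with 50 μM drug in 1 mM Na cacodylate pH 7.0, dark, room temperature, 5 min to 24 h; 6% native polyacrylamide gel in TBE pH 8.3, ~5 h at 300 V; phosphorimaging of shifted band; T1/2 = time to half-maximal gel shift from quantification plots; nd if no maximum reached.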

[8] = Induction of 117-bp DNA (unknown origin) alkylation at 50 uM incubated for 24 hrs by gel shift assay
Outline: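 Labelled 117-bp DNA fragment incubated with drug at increasing concentrations up to 50 μM in 1 mM Na cacodylate pH 7.0, dark, room temperature, 2 or 24 h; native polyacrylamide electrophoresis; bound/free ratio quantified relative to a 50 μM reference alkylator control; scored strong, weak (no plateau by 24 h) or none.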

[9] = test system: L1210; experiment: Induction of cell cycle arrest in mouse L1210 cells assessed as accumulation at S phase at 10 uM incubated for 21 hrs by propidium iodide staining based flow cytometry (reference value: 32%); assay type: functional
[10] = Induction of 117-bp DNA (unknown origin) alkylation assessed as incubation time required to obtain half of maximum of covalent drug/DNA complex at 50 uM incubated for 5 mins to 24 hrs by gel shift assay; outline: as §1
[11] = test system: L1210; experiment: Induction of cell cycle arrest in mouse L1210 cells assessed as accumulation at S phase at 2.5 uM incubated for 21 hrs by propidium iodide staining based flow cytometry (reference value: 32%); assay type: functional

SMILES	IC50 [1]	IC50 [2]	Activity [3]	Activity [6]	T1/2 [7]	also measured
COc1cc2c(c3c1c(=O)c1cc4ccccc4nc1n3C)C=CC(C)(C)O2	3700 nM	11000 nM	inactive	–	–	–
COc1c2c(cc3c1c(=O)c1cc4ccccc4nc1n3C)OC(C)(C)C=C2	14000 nM	24000 nM	inactive	–	–	–
COc1cc2c(c3c1c(=O)c1cc4ccccc4nc1n3C)[C@@H](OC(C)=O)[C@@H](OC(C)=O)C(C)(C)O2	110 nM	190 nM	–	Active	1 h	Tmax [4]: 3 h; TGI [5]: inactive
COc1cc2c(c3c1c(=O)c1cc4ccccc4nc1n3C)[C@H](OC(C)=O)[C@H](OC(C)=O)C(C)(C)O2	35 nM	210 nM	–	Active	1.5 h	Tmax [4]: 3 h; TGI [5]: Active
COc1cc2c(c3c1c(=O)c1cc4ccccc4nc1n3C)[C@@H](O)[C@@H](O)C(C)(C)O2 (racemic)	–	5100 nM	–	–	–	–
COc1c2c(cc3c1c(=O)c1cc4ccccc4nc1n3C)OC(C)(C)[C@@H](O)[C@H]2O (racemic)	7000 nM	12500 nM	–	–	–	–
COc1cc2c(c3c1c(=O)c1cc4ccccc4nc1n3C)C(OC(C)=O)C(OC(C)=O)C(C)(C)O2 (racemic)	37 nM	200 nM	68%	Active	–	inhibition in vivo at 4 mg/kg ([5]; C38, 288 h, read-out: TGI): 95%; Activity [8]: Active
COc1cc2c(c3c1c(=O)c1cc4ccccc4nc1n3C)[C@@H](OC(=O)/C=C/c1ccccc1)[C@@H](OC(=O)/C=C/c1ccccc1)C(C)(C)O2 (racemic)	540 nM	5000 nM	–	–	–	–
COc1ccc(/C=C/C(=O)O[C@@H]2c3c(cc(OC)c4c(=O)c5cc6ccccc6nc5n(C)c34)OC(C)(C)[C@@H]2OC(=O)/C=C/c2ccc(OC)cc2)cc1 (racemic)	370 nM	9600 nM	70%	Active	–	–
COc1cc2c(c3c1c(=O)c1cc4ccccc4nc1n3C)[C@@H](OC(=O)/C=C/c1ccc(C(F)(F)F)cc1)[C@@H](OC(=O)/C=C/c1ccc(C(F)(F)F)cc1)C(C)(C)O2 (racemic)	420 nM	9100 nM	–	Active	–	Activity [9]: 60%
COc1cc2c(c3c1c(=O)c1cc4ccccc4nc1n3C)[C@@H](O)[C@@H](OC(=O)/C=C/c1ccccc1)C(C)(C)O2 (racemic)	30 nM	110 nM	–	Active	0.75 h	Tmax [4]: 3 h; Activity [9]: 66%
COc1ccc(/C=C/C(=O)O[C@@H]2[C@H](O)c3c(cc(OC)c4c(=O)c5cc6ccccc6nc5n(C)c34)OC2(C)C)cc1 (racemic)	23 nM	290 nM	76%	Active	–	–
COc1cc2c(c3c1c(=O)c1cc4ccccc4nc1n3C)[C@@H](O)[C@@H](OC(=O)/C=C/c1ccc(C(F)(F)F)cc1)C(C)(C)O2 (racemic)	13 nM	90 nM	69%	Active	2 h	Tmax [4]: 8 h; T1/2 [10]: 2 h
COc1cc2c(c3c1c(=O)c1cc4ccccc4nc1n3C)[C@@H](OC(C)=O)[C@@H](OC(=O)/C=C/c1ccccc1)C(C)(C)O2 (racemic)	320 nM	2100 nM	73%	Active	–	–
COc1ccc(/C=C/C(=O)O[C@@H]2[C@H](OC(C)=O)c3c(cc(OC)c4c(=O)c5cc6ccccc6nc5n(C)c34)OC2(C)C)cc1 (racemic)	470 nM	2900 nM	70%	inactive	–	–
COc1cc2c(c3c1c(=O)c1cc4ccccc4nc1n3C)[C@@H](OC(C)=O)[C@@H](OC(=O)/C=C/c1ccc(C(F)(F)F)cc1)C(C)(C)O2 (racemic)	390 nM	3800 nM	–	Active	–	Activity [11]: 73%
COc1cc2c(c3c1c(=O)c1cc4ccccc4nc1n3C)[C@H]1OC(=O)O[C@H]1C(C)(C)O2 (racemic)	41 nM	120 nM	76%	Active	–	–
COc1c2c(cc3c1c(=O)c1cc4ccccc4nc1n3C)OC(C)(C)[C@@H](OC(C)=O)[C@H]2OC(C)=O (racemic)	8800 nM	10300 nM	–	inactive	–	–
COc1c2c(cc3c1c(=O)c1cc4ccccc4nc1n3C)OC(C)(C)[C@H]1OC(=O)O[C@@H]21 (racemic)	12000 nM	20000 nM	68%	Active	–	–
COc1cc2c(c3c1c(=O)c1cc4ccccc4cc1n3C)[C@@H](OC(C)=O)[C@@H](OC(C)=O)C(C)(C)O2 (racemic)	100 nM	–	73%	Active	0.5 h	Tmax [4]: 2 h
COc1cc2c(c3c1c(=O)c1cc4ccccc4cc1n3C)C(OC(C)=O)C(OC(C)=O)C(C)(C)O2 (single isomer, unassigned; (+))	–	–	–	–	0.333 h	–
COc1cc2c(c3c1c(=O)c1cc4ccccc4cc1n3C)C(OC(C)=O)C(OC(C)=O)C(C)(C)O2 (single isomer, unassigned; (-))	–	–	–	–	0.333 h	–
COc1cc2c(c3c1c(=O)c1ccccc1n3C)C=CC(C)(C)O2 [ACRONINE]	3700 nM	–	–	–	–	–
